Laboratory results published in ChEMBL document CHEMBL1142319, “New antitumor imidazo[2,1-b]thiazole guanylhydrazones and analogues” (2008).

Columns and labels:
Format in all cases: functional
Details in all cases: for TGI: read-out: pTGI (converted)
[1] = system: Cancer cell lines; assay: Inhibition of human prostate cancer cells
In short: (§1)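 NCI 60-cell-line panel, with results grouped by tissue subpanel. Compounds dissolved in DMSO and tested at five 10-fold dilutions, top concentration 10^-4 M. Values given as -log molar concentration for 50% growth inhibition (pGI50), total growth inhibition (pTGI) and 50% cell kill (pLC50), with subpanel means calculated.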

[2] = system: Cancer cell lines; assay: Inhibition of human ovarian cancer cells; in short: as §1
[3] = system: Cancer cell lines; assay: Inhibition of human colon cancer cells; in short: as §1
[4] = system: Cancer cell lines; assay: Inhibition of human renal cancer cells; in short: as §1
[5] = system: Cancer cell lines; assay: Inhibition of human CNS cancer cells; in short: as §1
[6] = system: Cancer cell lines; assay: Inhibition of human breast cancer cells; in short: as §1
[7] = system: Melanoma cell; assay: Inhibition of human melanoma cells; in short: as §1
[8] = system: Leukemia cell; assay: Inhibition of human leukemia cells; in short: as §1
[9] = system: Cancer cell lines; assay: Inhibition of human non-small cell lung cancer cells; in short: as §1

SMILES	GI50 [1] [µM]	GI50 [2] [µM]	GI50 [3] [µM]	GI50 [4] [µM]	GI50 [5] [µM]	GI50 [6] [µM]	GI50 [7] [µM]	GI50 [8] [µM]	GI50 [9] [µM]	TGI [1] [µM]	TGI [3] [µM]	TGI [5] [µM]	TGI [6] [µM]	TGI [7] [µM]	TGI [8] [µM]	TGI [2] [µM]	TGI [4] [µM]	TGI [9] [µM]
N=C(N)N/N=C/c1c(-c2cccs2)nc2n1CCS2	19.5	39.8	17.4	22.9	19.1	17.4	21.4	18.6	28.8	36.3	38.9	39.8	40.7	38	38.9			
Cc1cn2c(/C=N/NC(=N)N)c(-c3cccs3)nc2s1	3.02	6.46	2.57	4.27	4.27	5.75	2.24	1.82	7.76	12.3	8.13	11.7	18.6	5.89	4.07	17.4	14.1	25.1
Cc1cc(-c2nc3sc(C)cn3c2/C=N/NC(=N)N)c(C)s1	4.79	12	3.72	14.1	8.32	4.47	7.41	47.9	9.77	19.1	11.7	18.2	13.5	15.1		33.1	32.4	25.1
N=C(N)N/N=C/c1c(-c2cccs2)nc2sccn12	12.3	10.2	9.77	8.32	12	14.8	15.1	6.76	12.9	24.5	24	25.7	28.2	28.8	38	26.9	21.9	29.5
N=C(N)N/N=C/c1c(-c2cc(Cl)sc2Cl)nc2sccn12	1.55	1.1	0.977	1.62	1.12	1.66	2.82	1	2.69	6.17	2.34	2.82	4.27	7.24	2.14	3.55	5.75	10.7
N=C(N)N/N=C/c1c(-c2cc(Cl)sc2Cl)nc2n1CCS2	8.13	10.5	1.82	10	8.71	12.3	10	10.2	11.2	15.1	16.2	17.4	22.9	20.4	24.5	22.9	20	22.4
Cc1cn2c(/C=N/NC(=N)N)c(-c3ccsc3)nc2s1	7.59	11	5.37	10.2	6.92	7.76	8.13	7.76	13.8	20	20.4	19.5	22.4	19.5	46.8	27.5	28.2	41.7
CCOC(=O)c1nc2sc(Cl)cn2c1/C=N\NC(=N)N	17	20.9	20.9	21.4	19.5	22.9	19.5	14.1	18.2	38.9	47.9			45.7	38.9			41.7
N=C(N)N/N=C/c1c(-c2ccsc2)nc2n1CCS2	17.4	14.5	22.9	28.2	25.1	32.4	21.9	19.1	28.8									
Cc1cc(-c2nc3sccn3c2/C=N/NC(=N)N)c(C)s1	13.8	17.4	15.5	17.8	15.5	16.2	16.2	15.5	16.6	26.9	32.4	30.2	30.2	30.9		33.9	32.4	33.1
Cc1cc(-c2nc3n(c2/C=N/NC(=N)N)CCS3)c(C)s1	15.5	24	13.8	17.4	18.6	24	15.5	20.9	17	30.9	29.5	34.7	41.7	29.5		47.9	38	35.5
N=C(N)N/N=C/c1c(-c2ccsc2)nc2sccn12	14.8	15.5	14.1	14.8	15.1	17.4	17	6.92	15.1	28.8	29.5	28.8	31.6	31.6	24	31.6	29.5	30.2

Further lines, with some results ahead:

GI50 [1] [µM]	GI50 [2] [µM]	GI50 [3] [µM]	GI50 [4] [µM]	GI50 [5] [µM]	GI50 [6] [µM]	GI50 [7] [µM]	GI50 [8] [µM]	GI50 [9] [µM]	SMILES	TGI [1] [µM]	TGI [3] [µM]	TGI [5] [µM]	TGI [6] [µM]	TGI [7] [µM]	TGI [8] [µM]	TGI [2] [µM]	TGI [4] [µM]	TGI [9] [µM]
2.29	1.1	0.339	0.832	0.447	0.741	0.708	0.138	0.676	N=C(N)N/N=C/c1c(-c2ccc(Cl)c([N+](=O)[O-])c2)nc2sc3ccccc3n12	14.8	3.63	3.02	9.55	2.75		1.95	3.89	3.8
11.7	9.12	26.3	15.5	7.76	13.8	18.2	16.6	11.5	Cc1cn2c(/C=N/Nc3ccccn3)c(-c3ccc(Cl)c([N+](=O)[O-])c3)nc2s1	38.9	42.7	19.5	38.9	38	33.9	25.7	39.8	30.9
1.51	1.86	1.86	2.19	1.2	2.29	2.04	1.7	1.7	N=C(N)N/N=C/c1c(-c2ccc(Cl)c([N+](=O)[O-])c2)nc2ccccn12	3.09	7.94	3.02	5.37	3.63	3.8	3.63	4.9	3.8
1.95	1.82	2.24	2.19	1.62	3.31	1.91	2.34	2.04	COc1cc([N+](=O)[O-])c(OC)cc1-c1nc2sc(Cl)cn2c1/C=N\NC(=N)N/N=C\c1c(-c2cc(OC)c([N+](=O)[O-])cc2OC)nc2sc(Cl)cn12	3.8	7.08	2.57	6.76	5.13		3.8	4.9	3.98
9.33	7.94	6.03	8.51	8.13	10	8.51	10.2	9.33	COc1cc(OC)cc(-c2nc3sccn3c2/C=N/NC(=N)N)c1	16.2	14.8	17.4	20.4	17.8	19.1	17	17.8	20.4
16.2	20	44.7	13.5	15.5	17.4	33.1	9.12	25.7	COc1cc([N+](=O)[O-])c(OC)cc1-c1nc2sc(Cl)cn2c1/C=N\Nc1ccccn1			30.2	41.7	46.8	35.5	33.1	30.9	
